# Laboratory results published in ChEMBL document CHEMBL1126293, “Substrate specificity of isopenicillin N synthase” (J Med Chem, 1992).
# Key:
# [1] = system: Micrococcus luteus; experiment: In vitro antibiotic activity against Micrococcus luteus(ATCC 9341 stain).; format: functional, organism-based
# Procedure, shortened: (§1)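 Peptides at 0.3 mM incubated with purified IPNS in Tris-HCl pH 8.0 containing KCl, MgSO4, FeSO4, ascorbate and DTT, at 25 °C for 2–20 min in quadruplicate, then stopped with ethanol. Samples with and without penicillinase went into wells on M. luteus ATCC 9341 lawns, incubated overnight at 37 °C, and inhibition zones were read. Peptides giving no product were retested for 1 h at 3 mM.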
# [2] = Antibiotic activity against Micrococcus luteus (ATCC 9341 strain); format: functional; procedure, shortened: as §1
# [3] = biological target: T1, Isopenicillin N synthase (Penicillium chrysogenum) (UniProt P08703); experiment: Anti-micrococcus luteus activity was tested for inhibition of isopenicillin N synthetase.; settings: Penicillium chrysogenum (Penicillium notatum)
# T1 sequence (whole entry): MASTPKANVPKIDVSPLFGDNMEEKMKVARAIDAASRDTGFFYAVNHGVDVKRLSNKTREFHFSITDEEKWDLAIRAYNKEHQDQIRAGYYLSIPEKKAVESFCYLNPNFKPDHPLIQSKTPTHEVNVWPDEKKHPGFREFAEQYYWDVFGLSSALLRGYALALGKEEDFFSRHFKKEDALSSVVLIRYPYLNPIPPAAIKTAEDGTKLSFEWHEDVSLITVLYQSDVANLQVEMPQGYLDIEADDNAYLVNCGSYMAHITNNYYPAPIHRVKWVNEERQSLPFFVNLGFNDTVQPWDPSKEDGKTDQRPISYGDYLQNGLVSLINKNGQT
# Procedure, shortened: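 Peptide added at a known amount to a standard IPNS reaction mixture with ACV as substrate before starting the reaction with enzyme. Applied to peptides not converted to an anti-M. luteus product. Percent inhibition derived from the ratio of reaction rates with and without the peptide.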
# [4] = biological target: T2, Regulatory protein BlaR1 (Bacillus licheniformis) (UniProt P12287); experiment: Beta-lactamase induction in Bacillus licheniformis
# T2 sequence (whole entry): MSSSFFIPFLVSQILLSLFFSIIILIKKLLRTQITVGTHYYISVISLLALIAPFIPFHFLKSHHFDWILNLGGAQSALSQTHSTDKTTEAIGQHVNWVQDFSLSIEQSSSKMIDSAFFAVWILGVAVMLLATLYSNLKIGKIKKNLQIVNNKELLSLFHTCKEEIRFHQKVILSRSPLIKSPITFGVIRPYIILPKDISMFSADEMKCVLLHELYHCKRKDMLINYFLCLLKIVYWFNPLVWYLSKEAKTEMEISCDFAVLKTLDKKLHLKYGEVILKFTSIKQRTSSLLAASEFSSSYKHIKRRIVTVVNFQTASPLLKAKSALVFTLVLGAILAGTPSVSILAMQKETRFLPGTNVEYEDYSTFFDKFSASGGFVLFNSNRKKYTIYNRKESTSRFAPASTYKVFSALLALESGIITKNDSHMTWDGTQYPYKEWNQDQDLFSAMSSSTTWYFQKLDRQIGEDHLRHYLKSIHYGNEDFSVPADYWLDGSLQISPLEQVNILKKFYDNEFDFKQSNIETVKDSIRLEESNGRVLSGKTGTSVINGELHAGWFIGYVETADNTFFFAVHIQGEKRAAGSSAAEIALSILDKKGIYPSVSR
# Procedure, shortened: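 Ethanol-stopped IPNS reactions (peptide 0.3 mM, 25 °C) were mixed 1:1 with log-phase B. licheniformis ATCC 14580 diluted to 30 Klett units and incubated for 2 h at 30 °C. Tylosin was added, then after 15 min nitrocefin, with A492 read over 30 min. β-Lactam was quantified by β-lactamase synthesis relative to penicillin G.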
Activity [3],Beta-lactamase induction [4],Compound,Antibiotic activity [1],Antibiotic activity [2]
,,N[C@@H](CCCC(=O)NC(CSSCC(NC(=O)CCC[C@H](N)C(=O)O)C(=O)N[C@H](CO)C(=O)O)C(=O)N[C@H](CO)C(=O)O)C(=O)O (some centres undefined),Yes,
No activity,,CC(C)[C@@H](NC(=O)[C@H](CS)NC(=O)CC[C@H](N)C(=O)O)C(=O)O,,No activity
,,CC(C)[C@H](NC(=O)CCC[C@H](N)C(=O)O)C(=O)N[C@@H](C(=O)O)C(C)C,,No activity
,,CSC[C@@H](NC(=O)C(CSSCC(NC(=O)CCC[C@H](N)C(=O)O)C(=O)N[C@H](CSC)C(=O)O)NC(=O)CCC[C@H](N)C(=O)O)C(=O)O (some centres undefined),,No activity
No activity,+,CC(C)[C@@H](NC(=O)[C@H](CS)NC(=O)CCC[C@H](N)C(=O)O)C(=O)O,,
No activity,,CC(C)[C@@H](NC(=O)[C@H](CSSC[C@H](NC(=O)CCc1cccc(O)c1)C(=O)N[C@@H](C(=O)O)C(C)C)NC(=O)CCc1cccc(O)c1)C(=O)O,Yes,
,,N[C@@H](CCCC(=O)NC(CSSCC(NC(=O)CCC[C@H](N)C(=O)O)C(=O)N[C@H](Cc1ccccc1)C(=O)O)C(=O)N[C@H](Cc1ccccc1)C(=O)O)C(=O)O (some centres undefined),,No activity
,,CC(C)[C@@H](NC(=O)[C@H](CS)NC(=O)Cc1ccccc1CN)C(=O)O,Yes,
,,CS(=O)(=O)C[C@@H](NC(=O)C(CSSCC(NC(=O)CCC[C@H](N)C(=O)O)C(=O)N[C@H](CS(C)(=O)=O)C(=O)O)NC(=O)CCC[C@H](N)C(=O)O)C(=O)O (some centres undefined),,No activity
No activity,,CC(NC(=O)CCC[C@H](N)C(=O)O)C(=O)N[C@@H](C(=O)O)C(C)(C)S (some centres undefined),,
,,N[C@@H](CCCC(=O)NC(CSSCC(NC(=O)CCC[C@H](N)C(=O)O)C(=O)N[C@H](CC1CNc2ccccc21)C(=O)O)C(=O)N[C@H](CC1CNc2ccccc21)C(=O)O)C(=O)O (some centres undefined),,No activity
No activity,,CC(C)[C@@H](NC(=O)[C@H](CSSC[C@H](NC(=O)[C@@H]1CCCN1C(=O)CN)C(=O)N[C@@H](C(=O)O)C(C)C)NC(=O)[C@@H]1CCCN1C(=O)CN)C(=O)O,,No activity
No activity,+,CC(C)[C@@H](NC(=O)[C@H](CO)NC(=O)CCC[C@H](N)C(=O)O)C(=O)O,,No activity
No activity,+,CC(C)[C@@H](NC(=O)[C@H](CS)NC(=O)Cc1ccc(O)cc1)C(=O)O,,No activity
No activity,+,CC(C)[C@@H](NC(=O)[C@H](C)NC(=O)CCC[C@H](N)C(=O)O)C(=O)O,,No activity
No activity,,COCC(COC)[C@H](NC(=O)C(CSSCC(NC(=O)CCC[C@H](N)C(=O)O)C(=O)N[C@H](C(=O)O)C(COC)COC)NC(=O)CCC[C@H](N)C(=O)O)C(=O)O (some centres undefined),,No activity
No activity,,C=CC[C@H](NC(=O)CCC[C@H](N)C(=O)O)C(=O)N[C@@H](C(=O)O)C(C)C,,No activity
No activity,,N[C@@H](CCCC(=O)NC(CSSCC(NC(=O)CCC[C@H](N)C(=O)O)C(=O)N[C@@H](C(=O)O)C1CCCCC1)C(=O)N[C@@H](C(=O)O)C1CCCCC1)C(=O)O (some centres undefined),,No activity
No activity,,CC(C)[C@@H](NC(=O)[C@H](CS)NC(=O)[C@@H](N)CCC(=O)O)C(=O)O,,No activity
,,CC(C)C(NC(=O)C(CS)NC(=O)CCC[C@H](N)C(=O)O)S(=O)(=O)O (some centres undefined),,No activity
,,CC(C)[C@@H](NC(=O)[C@H](CSSC[C@H](NC(=O)COc1ccccc1)C(=O)N[C@@H](C(=O)O)C(C)C)NC(=O)COc1ccccc1)C(=O)O,Yes,

Activity [3],Beta-lactamase induction [4],Compound,Antibiotic activity [1],Antibiotic activity [2]
No activity,,N[C@@H](CCCC(=O)NC(CSSCC(NC(=O)CCC[C@H](N)C(=O)O)C(=O)NC1(C(=O)O)CCCC1)C(=O)NC1(C(=O)O)CCCC1)C(=O)O (some centres undefined),,No activity
,,CC(C)[C@@H](NC(=O)[C@H](Cc1c[nH]cn1)NC(=O)CCC[C@H](N)C(=O)O)C(=O)O,,No activity
,,CC(C)[C@@H](NC(=O)[C@H](CCS)NC(=O)CCC[C@H](N)C(=O)O)C(=O)O,,No activity
No activity,,N[C@@H](CCCC(=O)N[C@@H](CSSC[C@H](NC(=O)CCC[C@H](N)C(=O)O)C(=O)N[C@H](COCc1ccccc1)C(=O)O)C(=O)N[C@H](COCc1ccccc1)C(=O)O)C(=O)O,,No activity
,,COC(=O)CCCCC(=O)N[C@@H](CSSC[C@H](NC(=O)CCCCC(=O)OC)C(=O)N[C@@H](C(=O)O)C(C)C)C(=O)N[C@@H](C(=O)O)C(C)C,Yes,
No activity,,CC(C)[C@@H](NC(=O)[C@H](CSSC[C@H](NC(=O)c1cccc(CC(=O)O)c1)C(=O)N[C@@H](C(=O)O)C(C)C)NC(=O)c1cccc(CC(=O)O)c1)C(=O)O,,No activity
,,CC(C)[C@@H](NC(=O)[C@H](CSSC[C@H](NC(=O)Cc1ccccc1)C(=O)N[C@@H](C(=O)O)C(C)C)NC(=O)Cc1ccccc1)C(=O)O,Yes,
,,N[C@@H](CCCC(=O)NC(CSSCC(NC(=O)CCC[C@H](N)C(=O)O)C(=O)N[C@@H](Cc1cccs1)C(=O)O)C(=O)N[C@@H](Cc1cccs1)C(=O)O)C(=O)O (some centres undefined),,No activity
,,N[C@@H](CCCC(=O)NC(CSSCC(NC(=O)CCC[C@H](N)C(=O)O)C(=O)N[C@H](Cc1cccs1)C(=O)O)C(=O)N[C@H](Cc1cccs1)C(=O)O)C(=O)O (some centres undefined),,No activity
No activity,,N[C@@H](CCCC(=O)NC(CSSCC(NC(=O)CCC[C@H](N)C(=O)O)C(=O)N[C@H](COCc1ccccc1)C(=O)O)C(=O)N[C@H](COCc1ccccc1)C(=O)O)C(=O)O (some centres undefined),,No activity
,,N[C@@H](CCCC(=O)NC(CSSCC(NC(=O)CCC[C@H](N)C(=O)O)C(=O)N[C@H](CC(=O)O)C(=O)O)C(=O)N[C@H](CC(=O)O)C(=O)O)C(=O)O (some centres undefined),,No activity
,,CC(C)=C(NC(=O)C(CS)NC(=O)CCC[C@H](N)C(=O)O)C(=O)O (some centres undefined),,No activity
,,NC(=O)C[C@@H](NC(=O)C(CSSCC(NC(=O)CCC[C@H](N)C(=O)O)C(=O)N[C@H](CC(N)=O)C(=O)O)NC(=O)CCC[C@H](N)C(=O)O)C(=O)O (some centres undefined),,No activity
,,CC(C)[C@@H](NC(=O)[C@H](CSSC[C@H](NC(=O)CCCCC(=O)O)C(=O)N[C@@H](C(=O)O)C(C)C)NC(=O)CCCCC(=O)O)C(=O)O,Yes,
No activity,,COCC(COC)[C@@H](NC(=O)C(CSSCC(NC(=O)CCC[C@H](N)C(=O)O)C(=O)N[C@@H](C(=O)O)C(COC)COC)NC(=O)CCC[C@H](N)C(=O)O)C(=O)O (some centres undefined),,No activity
No activity,,CC(Cl)[C@@H](NC(=O)C(CSSCC(NC(=O)CCC[C@H](N)C(=O)O)C(=O)N[C@@H](C(=O)O)C(C)Cl)NC(=O)CCC[C@H](N)C(=O)O)C(=O)O (some centres undefined),,No activity
,,N[C@@H](CCCC(=O)NC(CSSCC(NC(=O)CCC[C@H](N)C(=O)O)C(=O)NC(Cc1cccs1)C(=O)O)C(=O)NC(Cc1cccs1)C(=O)O)C(=O)O (some centres undefined),,No activity
No activity,,CC(C)[C@@H](NC(=O)[C@@H]1CSC(C)(C)N1C(=O)CCC[C@H](N)C(=O)O)C(=O)O,,No activity
No activity,,C=C(NC(=O)CCC[C@H](N)C(=O)O)C(=O)N[C@H](COCc1ccccc1)C(=O)O,,No activity
,,CC(C)[C@@H](NC(=O)[C@H](CSSC[C@H](NC(=O)Cc1cccc(C(=O)O)c1)C(=O)N[C@@H](C(=O)O)C(C)C)NC(=O)Cc1cccc(C(=O)O)c1)C(=O)O,Yes,
,,C[S+]([O-])C[C@@H](NC(=O)C(CSSCC(NC(=O)CCC[C@H](N)C(=O)O)C(=O)N[C@H](C[S+](C)[O-])C(=O)O)NC(=O)CCC[C@H](N)C(=O)O)C(=O)O (some centres undefined),,No activity
